Data from ChEMBL document CHEMBL1126976, “Hybrids of antibiotics inhibiting protein synthesis. Synthesis and biological activity” (1993).
In brackets after ≈: the same amount, converted by molar mass.

What was measured:
Saccharomyces cerevisiae [1] = assay: The compound was tested for inhibition of Polyphenylalanine synthesis in Saccharomyces cerevisiae ribosome system at concentration of 1*10e-3 M; values are per cent of control
Saccharomyces cerevisiae [2] = assay: The compound was tested for inhibition of Polyphenylalanine synthesis in Saccharomyces cerevisiae ribosome system at concentration of 1*10e-4 M; values are per cent of control
Saccharomyces cerevisiae [3] = assay: The compound was tested for inhibition of Polyphenylalanine synthesis in Saccharomyces cerevisiae ribosome system at concentration of 1*10e-5 M; values are per cent of control
Streptococcus pneumoniae = assay: The compound was tested for minimum inhibitory concentration required for inhibition of microbial growth in Streptococcus pneumoniae at the Upjohn culture; assay type: functional
Procedure, shortened: (§1)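 Agar dilution in brain heart infusion agar with serial 2-fold compound dilutions. Organisms grown overnight on BHIA at 35 °C aerobically and suspended in TSB to 0.5 McFarland. The suspension is diluted 1:20 and spotted as 1-μL drops (~10^4 CFU). Plates incubated 18 h at 35 °C. MIC is the lowest concentration preventing visible growth.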

[4] = The compound was tested for minimum inhibitory concentration required for inhibition of microbial growth in Salmonella schottmuelleri; assay type: functional
Procedure, shortened: as §1

Klebsiella pneumoniae = assay: The compound was tested for minimum inhibitory concentration required for inhibition of microbial growth in Klebsiella pneumoniae at the Upjohn culture; assay type: functional
Procedure, shortened: as §1

Pseudomonas aeruginosa [5] = assay: The compound was tested for minimum inhibitory concentration required for inhibition of microbial growth in Pseudomonas aeruginosa at the Upjohn culture 95; assay type: functional
Procedure, shortened: as §1

Streptococcus pyogenes = assay: The compound was tested for minimum inhibitory concentration required for inhibition of microbial growth in Streptococcus pyogenes at the Upjohn culture; assay type: functional
Procedure, shortened: as §1

Enterococcus faecalis = assay: The compound was tested for minimum inhibitory concentration required for inhibition of microbial growth in Enterococcus faecalis at the Upjohn culture; assay type: functional
Procedure, shortened: as §1

Escherichia coli = assay: The compound was tested for minimum inhibitory concentration required for inhibition of microbial growth in Escherichia coli at the Upjohn culture; assay type: functional
Procedure, shortened: as §1

Staphylococcus aureus [6] = assay: The compound was tested for minimum inhibitory concentration required for inhibition of microbial growth in staphylococcus aureus at the Upjohn culture 6685; assay type: functional
Procedure, shortened: as §1

Staphylococcus aureus [7] = assay: The compound was tested for minimum inhibitory concentration required for inhibition of microbial growth in staphylococcus aureus at the Upjohn culture 6690; assay type: functional
Procedure, shortened: as §1

Staphylococcus aureus [8] = assay: The compound was tested for minimum inhibitory concentration required for inhibition of microbial growth in staphylococcus aureus at the Upjohn culture 76; assay type: functional
Procedure, shortened: as §1

Pseudomonas aeruginosa [9] = assay: The compound was tested for minimum inhibitory concentration required for inhibition of microbial growth in Pseudomonas aeruginosa at the Upjohn culture 6676; assay type: functional
Procedure, shortened: as §1

Rattus norvegicus [10] = species: Rattus norvegicus; assay: The compound was tested for inhibition of Puromycin reaction with hybrid antibiotics in a rat liver ribosome system concentrations of 2*10e-4 M; values are per cent of control
Rattus norvegicus [11] = species: Rattus norvegicus; assay: The compound was tested for inhibition of Puromycin reaction with hybrid antibiotics in a rat liver ribosome system concentrations at 1*10e-3 M; values are per cent of control
Rattus norvegicus [12] = species: Rattus norvegicus; assay: The compound was tested for inhibition of Puromycin reaction with hybrid antibiotics in a rat liver ribosome system concentrations of 2*10e-4 M; values are per cent of control; remark: listed apart in the source
Rattus norvegicus [13] = species: Rattus norvegicus; assay: The compound was tested for inhibition of Puromycin reaction with hybrid antibiotics in a rat liver ribosome system concentrations at 1*10e-3 M; values are per cent of control; remark: listed apart in the source

MIC (Streptococcus pneumoniae) [µg/mL] | MIC [4] [µg/mL] | MIC (Klebsiella pneumoniae) [µg/mL] | MIC (Pseudomonas aeruginosa [5]) [µg/mL] | MIC (Streptococcus pyogenes) [µg/mL] | MIC (Enterococcus faecalis) [µg/mL] | MIC (Escherichia coli) [µg/mL] | MIC (Staphylococcus aureus [6]) [µg/mL] | MIC (Staphylococcus aureus [7]) [µg/mL] | MIC (Staphylococcus aureus [8]) [µg/mL] | MIC (Pseudomonas aeruginosa [9]) [µg/mL] | SMILES | level, % of control (Saccharomyces cerevisiae [1]) [%] | level, % of control (Saccharomyces cerevisiae [2]) [%] | level, % of control (Saccharomyces cerevisiae [3]) [%] | level, % of control (Rattus norvegicus [10]) [%] | level, % of control (Rattus norvegicus [11]) [%] | level, % of control (Rattus norvegicus [12]) [%] | level, % of control (Rattus norvegicus [13]) [%]
– | – | – | – | – | – | – | – | – | – | – | CSC[S@@+]([O-])CC(CO)NC(=O)/C=C/c1c(C)[nH]c(=O)[nH]c1=O (some centres undefined) | 15.5 | 30.3 | 44.1 | – | – | – | –
– | > 800 | 800 (≈ 2190 µM) | > 800 | 200 (≈ 547 µM) | – | > 800 | 800 (≈ 2190 µM) | > 800 | 800 (≈ 2190 µM) | – | CCCC1CC(C(=O)NC(CO)C(O)c2ccc([N+](=O)[O-])cc2)N(C)C1 (centres undefined) | – | – | – | – | – | – | –
25 (≈ 68.6 µM) | > 400 | > 400 | > 400 | 6.25 (≈ 17.2 µM) | > 400 | > 400 | > 400 | 50 (≈ 137 µM) | 50 (≈ 137 µM) | > 400 | CSC1OC(C(NC(=O)C(Cl)Cl)C(C)O)C(O)C(O)C1O (centres undefined) | 96.8 | 90.9 | 97.3 | – | – | – | –
> 400 | > 400 | > 400 | > 400 | 50 (≈ 128 µM) | > 400 | > 400 | > 400 | > 400 | > 400 | > 400 | Cc1nc(O)nc(O)c1/C=C/C(=O)NC(CO)C(O)c1ccc([N+](=O)[O-])cc1 (centres undefined) | – | – | – | – | – | – | –
– | – | – | – | – | – | – | – | – | – | – | Cc1nc(O)nc(O)c1/C=C/C(=O)N[C@H]1[C@@H](O)[C@H](n2cnc3c(N(C)C)ncnc32)O[C@@H]1CO | 95.7 | 95.8 | 106 | 69 | 76 | – | –
0.78 (≈ 1.92 µM) | > 800 | 400 (≈ 984 µM) | > 400 | 0.2 (≈ 0.492 µM) | 50 (≈ 123 µM) | > 400 | > 400 | 0.78 (≈ 1.92 µM) | 0.78 (≈ 1.92 µM) | > 400 | CCC[C@@H]1C[C@@H](C(=O)N[C@@H]([C@H]2O[C@H](SC)[C@H](O)[C@@H](O)[C@H]2O)[C@@H](C)O)N(C)C1 [LINCOMYCIN] | – | – | – | – | – | – | –
> 400 | > 400 | > 400 | > 400 | > 400 | > 400 | > 400 | > 400 | > 400 | > 400 | > 400 | CSC1OC(C(NC(=O)/C=C/c2c(C)nc(O)nc2O)C(C)O)C(O)C(O)C1O (centres undefined) | 93.4 | 97.7 | 101 | – | – | 90 | 91

SMILES | MIC (Streptococcus pneumoniae) [µg/mL] | MIC [4] [µg/mL] | MIC (Klebsiella pneumoniae) [µg/mL] | MIC (Pseudomonas aeruginosa [5]) [µg/mL] | MIC (Streptococcus pyogenes) [µg/mL] | MIC (Enterococcus faecalis) [µg/mL] | MIC (Escherichia coli) [µg/mL] | MIC (Staphylococcus aureus [6]) [µg/mL] | MIC (Staphylococcus aureus [7]) [µg/mL] | MIC (Staphylococcus aureus [8]) [µg/mL] | MIC (Pseudomonas aeruginosa [9]) [µg/mL] | level, % of control (Saccharomyces cerevisiae [1]) [%] | level, % of control (Saccharomyces cerevisiae [2]) [%] | level, % of control (Saccharomyces cerevisiae [3]) [%] | level, % of control (Rattus norvegicus [10]) [%] | level, % of control (Rattus norvegicus [11]) [%] | level, % of control (Rattus norvegicus [12]) [%] | level, % of control (Rattus norvegicus [13]) [%]
O=C(N[C@H](CO)[C@H](O)c1ccc([N+](=O)[O-])cc1)C(Cl)Cl [CHLORAMPHENICOL] | 3.12 (≈ 9.66 µM) | 6.25 (≈ 19.3 µM) | 3.12 (≈ 9.66 µM) | 100 (≈ 309 µM) | 3.12 (≈ 9.66 µM) | 6.25 (≈ 19.3 µM) | 3.12 (≈ 9.66 µM) | 6.25 (≈ 19.3 µM) | 50 (≈ 155 µM) | 6.25 (≈ 19.3 µM) | 200 (≈ 619 µM) | – | – | – | – | – | – | –
